Published values gathered from unrelated publications.
Protocols differ between the studies behind these lines.
Target: Serine/threonine-protein kinase Nek10 (NEK10, Homo sapiens, UniProt Q6ZWH5)
One construct used (Q6ZWH5 1-1172): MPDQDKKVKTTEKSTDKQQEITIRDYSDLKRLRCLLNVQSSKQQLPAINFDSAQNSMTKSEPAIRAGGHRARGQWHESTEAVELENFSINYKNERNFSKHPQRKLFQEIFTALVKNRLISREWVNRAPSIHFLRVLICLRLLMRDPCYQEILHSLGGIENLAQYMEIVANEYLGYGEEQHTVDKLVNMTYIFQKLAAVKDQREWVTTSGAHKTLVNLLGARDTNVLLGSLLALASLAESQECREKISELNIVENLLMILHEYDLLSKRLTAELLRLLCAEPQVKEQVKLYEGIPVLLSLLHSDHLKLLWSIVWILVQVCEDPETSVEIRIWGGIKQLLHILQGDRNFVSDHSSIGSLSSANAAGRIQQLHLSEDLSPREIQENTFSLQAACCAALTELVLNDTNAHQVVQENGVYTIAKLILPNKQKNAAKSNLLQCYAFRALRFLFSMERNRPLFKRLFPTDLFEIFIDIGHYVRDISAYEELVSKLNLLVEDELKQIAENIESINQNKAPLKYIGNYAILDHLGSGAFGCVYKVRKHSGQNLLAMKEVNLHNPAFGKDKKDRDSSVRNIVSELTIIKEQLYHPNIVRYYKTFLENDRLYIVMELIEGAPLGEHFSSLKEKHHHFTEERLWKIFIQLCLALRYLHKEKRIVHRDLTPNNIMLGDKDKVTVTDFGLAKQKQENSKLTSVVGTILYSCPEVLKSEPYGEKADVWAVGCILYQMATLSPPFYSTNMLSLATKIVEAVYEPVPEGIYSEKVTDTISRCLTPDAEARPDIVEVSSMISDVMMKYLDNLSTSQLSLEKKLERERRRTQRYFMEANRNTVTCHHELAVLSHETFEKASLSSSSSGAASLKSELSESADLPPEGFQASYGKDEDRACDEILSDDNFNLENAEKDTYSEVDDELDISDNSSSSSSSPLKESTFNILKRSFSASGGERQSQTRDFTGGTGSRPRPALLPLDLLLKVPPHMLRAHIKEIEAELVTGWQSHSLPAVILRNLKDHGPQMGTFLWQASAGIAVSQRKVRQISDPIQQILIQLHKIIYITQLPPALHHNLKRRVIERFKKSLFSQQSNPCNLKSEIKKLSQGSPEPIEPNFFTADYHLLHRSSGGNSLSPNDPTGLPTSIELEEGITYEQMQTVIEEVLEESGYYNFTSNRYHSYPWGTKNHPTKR

The remaining binding of `FC(F)(F)Oc1cccc(-c2cnc3ccc(-c4ccncc4)nn23)c1` is reported as 28% (cell-free assay, competition with immobilised ligand; 5 µM).
With `CN(CCCC(F)(F)F)c1nccc(-c2cnn3ncccc23)n1` the remaining binding was 90% (binding; 1 µM).
The remaining binding of `Nc1c(C(=O)NCc2ccc(C(=O)NCCCC3CCCCC3)cc2)cnn1-c1ccccc1` is reported as 100% (cell-free assay, competition with immobilised ligand; 0.1 µM).
`O=C(c1ccc(Nc2nccc(-c3cc4ccccc4s3)n2)cc1)N1CCC(N2CCCC2)CC1` gave a remaining binding of 43% (binding, competition with immobilised ligand; 1 µM).
`CS(=O)(=O)N1CCCC(NC(=O)[C@H](CCC2CCCCC2)NC(=O)c2ccc(CNC(=O)c3cnc4ccccn34)cc2)C1` (some centres unmarked) has a remaining binding of 100% (cell-free assay, competition with immobilised ligand; 0.1 µM).
`COc1cnc(Nc2cccc(S(N)(=O)=O)c2)nc1N1CCN(c2ccccc2)C(=O)C1` gave a remaining binding of 90% (binding, competition with immobilised ligand; 1 µM).
`COc1cccc(CNC(=O)c2nc3scc(COCc4ccc(C(=O)O)cc4)c3c(=O)[nH]2)c1` gave a remaining binding of 61.7% (cell-free assay, competition with immobilised ligand; 1 µM).
For `O=C(NCC1CCOCC1)c1n[nH]cc1NC(=O)c1c(F)cccc1F`, the remaining binding was 72% (binding, competition with immobilised ligand; 1 µM).
The remaining binding of `CNC(=O)[C@@H]1CC[C@@H](n2c(-c3ccc4cnccc4c3)nc3ccc(C(=O)NCc4cccc(C(N)=O)c4)cc32)C1` is reported as 92% (binding, competition with immobilised ligand; 1 µM).
With `O=C(c1ccc(Nc2ncc(Cl)c(-c3cc4ccccc4s3)n2)cc1)N1CCC(N2CCCC2)CC1` the remaining binding was 74% (binding, competition with immobilised ligand; 1 µM).
The remaining binding of `C[C@H]1CCN(c2nccc(-c3cnn4ncccc34)n2)C1` is reported as 91% (binding; 1 µM).
The remaining binding of `C=CC(=O)N1CCC(C(=O)NCC(=O)N2CCN(c3nc(-c4cnc(N)nc4C(F)F)nc(N4CCOCC4)n3)CC2)CC1` is reported as 76% (binding, competition with immobilised ligand; 1 µM).
`c1cnn2ncc(-c3ccnc(N4CCC45COC5)n3)c2c1` has a remaining binding of 98% (binding; 1 µM).
The remaining binding of `COc1cc(-c2cn(C3CCc4ccccc4N(CC(F)(F)F)C3=O)nn2)ccc1-n1ccc(C)n1` (centres unmarked) is reported as 81% (cell-free assay, competition with immobilised ligand; 1 µM).
The remaining binding of `CN(C)c1nccc(-c2cnn3ncccc23)n1` is reported as 100% (binding; 1 µM).
For `O=C(NCCCN1CCOCC1)c1ccc(Nc2nccc(-c3cc4ccccc4s3)n2)cc1`, the remaining binding was 59% (binding, competition with immobilised ligand; 1 µM).
The remaining binding of `CN(C)c1ncnc(-c2ccc3nc(Nc4cc(CN5CCN(C(=O)CC(F)(F)F)CC5)ccn4)[nH]c3c2)c1Cl` is reported as 72% (cell-free assay, competition with immobilised ligand; 1 µM).
